In ChEMBL document CHEMBL3232738, “Arabinose 5-phosphate isomerase as a target for antibacterial design: studies with substrate analogues and inhibitors” (2014):
Converted amounts (≈) assume the structure as drawn. The source made the active and inactive calls. No cut-off for these calls is given here.

How the values were obtained:
[1] = test system: Pseudomonas aeruginosa; experiment: Binding affinity to Pseudomonas aeruginosa KdsD expressed Escherichia coli at 5 mM after 2 to 3 days by STD-NMR analysis
In short: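 N-His6 Pa-KdsD was expressed in E. coli M15/pREP4 (0.5 mM IPTG, 4 h), Ni-NTA purified (>95%). Ligand at 5 mM with enzyme in PBS pH 7.0, 25 °C, sampled after 0, 2 and 3 days. STD: 50 ms Gaussian pulses, 3 s saturation, on-resonance 7.9 ppm, off-resonance 40 ppm, 2 ms T1ρ filter; free-ligand reference spectra.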

[2] = test system: Pseudomonas aeruginosa; experiment: Antibacterial activity against Pseudomonas aeruginosa PAO1 ATCC 15692 after 18 to 20 hrs by broth microdilution test; format: functional
In short: (§1)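 Broth microdilution in Mueller–Hinton broth: compounds in triplicate serial dilutions from 2 mM downward, inoculum about 5 × 10⁵ cfu mL⁻¹, 18–20 h at 37 °C. MIC was taken as the lowest concentration inhibiting growth. The wild-type strain was run without glucose 6-phosphate.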

[3] = test system: Escherichia coli; experiment: Antibacterial activity against Escherichia coli K-12 BW25113 after 18 to 20 hrs by broth microdilution test; format: functional; in short: as §1
[4] = test system: Escherichia coli; experiment: Antibacterial activity against Escherichia coli K-12 BW25113 after 18 to 20 hrs by broth microdilution test in presence of glucose-6-phosphate; format: functional
In short: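 For E. coli BW25113, broth microdilution was run with glucose 6-phosphate added. Conditions: Mueller–Hinton broth, triplicate concentrations from 2 mM downward, about 5 × 10⁵ cfu mL⁻¹ inoculum, 18–20 h at 37 °C. MIC was the lowest concentration inhibiting growth.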

[5] = test system: Escherichia coli; experiment: Antibacterial activity against Escherichia coli AS19 after 18 to 20 hrs by broth microdilution test

SMILES | Activity [1] | MIC [2] [µM] | MIC [3] [µM] | MIC [4] [µM] | MIC [5] [µM]
CC(=O)O[C@H](COP(=O)(O)O)[C@@H](O)C(=O)NO | Active |  |  |  | 
CO[C@H]1O[C@H](C(=O)O)[C@@H](O)[C@@H]1O | Active | > 2000 | > 2000 | > 2000 | 250 (≈ 44.5 µg/mL)
CO[C@H]1O[C@H](COP(=O)(O)O)[C@@H](O)[C@@H]1O |  | > 2000 | > 2000 | > 2000 | 250 (≈ 61 µg/mL)

Now from value to compound:

Activity [1] | MIC [2] [µM] | MIC [3] [µM] | MIC [4] [µM] | MIC [5] [µM] | SMILES
 | > 2000 | > 2000 | > 2000 | 250 (≈ 61 µg/mL) | CO[C@@H]1O[C@H](COP(=O)(O)O)[C@@H](O)[C@@H]1O
Active |  |  |  |  | O=C(NO)[C@H](O)[C@H](O)COP(=O)(O)O
Active | > 2000 | > 2000 | > 2000 | 250 (≈ 44.5 µg/mL) | CO[C@@H]1O[C@H](C(=O)O)[C@@H](O)[C@@H]1O
Active |  |  |  |  | NC(=O)[C@H](O)[C@H](O)COP(=O)(O)O
